The test system of assay [1] is L1210. Nature of the assay: Antileukemic cytotoxicity was evaluated for the compound against L1210 leukemia. As to conditions: Mus musculus, read-out: ID50 (the source's name). Format: functional. The essentials: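 L1210 cells grown in McCoy's 5A with glutamine, HCO3-, antibiotics and 10% heat-inactivated horse serum, 37 °C, humidified 95:5 air/CO2. Seeded at 10^5 cells/mL; drug added at 10, 1, 0.1 or 0.01 μg/mL final. Cell concentration counted by Coulter Counter after 72 h; ID50 taken as concentration giving 50% growth inhibition.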

In assay [2] the test system is Rattus norvegicus. Description: […] percent activity of doxorubicin was determined as augmentation of normal oxygen uptake by fresh rat liver microsomes used as measure of redox activity. Details: concentration or dose not given beside the values. The class given is functional.

Converted amounts (≈) assume the structure as drawn. Where only a bound is given, the exact number is not on record here.

Take `CC(=O)[C@@H]1Cc2c(c(O)cc3c(=O)c4ccccc4oc23)[C@@H](OC2C[C@@H](N)[C@@H](O)C(C)O2)C1` (some centres not stated): the IC50 in assay [1] stood at 8 µg/mL (≈ 17.6 µM). In assay [2], this compound showed an Activity of 10%.
The matching figures for `CC(=O)[C@@H]1Cc2c(c(O)cc3c(=O)c4ccccc4oc23)[C@@H](OC2C[C@@H](NC(=O)C(F)(F)F)[C@@H](OC(=O)c3ccc([N+](=O)[O-])cc3)C(C)O2)C1` (some centres not stated): 10 µg/mL (≈ 14.3 µM) and 6%.
The matching figures for `CC(=O)[C@]1(O)Cc2c(c(O)cc3c(=O)c4ccccc4oc23)[C@@H](OC2C[C@@H](NC(=O)C(F)(F)F)[C@@H](O)C(C)O2)C1` (some centres not stated): more than 10 µg/mL and 3%.
On the same counts, the results for `CC(=O)[C@]1(O)Cc2c(c(O)cc3c(=O)c4ccccc4oc23)[C@@H](OC2C[C@@H](NC(=O)C(F)(F)F)[C@@H](OC(=O)c3ccc([N+](=O)[O-])cc3)C(C)O2)C1` (some centres not stated) are 8 µg/mL (≈ 11.2 µM) and 10%.
`CC(=O)[C@@H]1Cc2c(c(O)cc3c(=O)c4ccccc4oc23)[C@@H](OC2C[C@@H](NC(=O)C(F)(F)F)[C@@H](O)C(C)O2)C1` (some centres not stated): the IC50 in assay [1] turned out to be 10 µg/mL (≈ 18.2 µM). For the same compound, in assay [2], the Activity was determined as 6%.
For `CC(=O)OCC1OC(O[C@H]2C[C@H](C(C)=O)Cc3c2c(O)cc2c(=O)c4ccccc4oc32)[C@@H](NC(=O)C(F)(F)F)C(OC(C)=O)[C@H]1OC(C)=O` (some centres not stated), the IC50 in assay [1] was more than 10 µg/mL. The same compound had an Activity in assay [2] of 4%.

The values are drawn from ChEMBL document CHEMBL1123270, “10-Acetyl-10-hydroxyxantho[2,3-f]tetralin 8-glycosides as angular chromophore analogues of anthracyclines: synthesis, redox properties, microsomal oxygen consumption, and antileukemic evaluation” (1986).
